Sampled rows, rich in hits. Any-hit rate of the full collection: about 2%.
CSN deneddyl inh = CSN deneddylation inhibition; Purified CSN, SCF-Nedd8-OG deneddylation, fluorescence polarization; inhibition, % at 12.5 µM; actives 0.38% (n = 360,000); Q92905; AID 651999;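 active = pattern-corrected inhibition above about 35%, with an unprinted fluorescence ratio check between 0.5 and 1.5, limit read from the data, passing the limit was not always enough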;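 note: 0% = enzyme with substrate and 100% = substrate without enzyme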
Target sequence (Q92905 whole entry, looked up, one chain of several): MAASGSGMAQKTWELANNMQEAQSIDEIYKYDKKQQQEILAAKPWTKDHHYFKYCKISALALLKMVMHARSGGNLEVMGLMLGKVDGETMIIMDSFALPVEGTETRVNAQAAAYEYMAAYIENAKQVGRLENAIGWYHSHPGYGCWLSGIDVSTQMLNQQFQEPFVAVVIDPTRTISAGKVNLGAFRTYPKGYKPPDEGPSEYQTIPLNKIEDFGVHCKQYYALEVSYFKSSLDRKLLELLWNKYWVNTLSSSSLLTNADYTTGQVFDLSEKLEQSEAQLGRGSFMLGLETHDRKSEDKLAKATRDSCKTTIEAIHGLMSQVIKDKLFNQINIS
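assay system = purified human Csn5 enzyme expressed in HEK293T cells | amount = 0.24 nM enzyme | buffer or medium = Tris/NaCl/DTT buffer, pH 7.5 | reagent = 10 nM SCFSkp2-Nedd8OG | compound = one concentration, 12.5 µM, 0.25% DMSO | times = 90 min reaction at room temperature | signal = FP | read-out basis = % inhibition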
ATG4B inh = ATG4B (human) cysteine protease inhibition; ATG4B cleavage of LC3-PLA2, NBD-HPC fluorescence, 1 h; inhibition, % at 8.33 µM; actives 0.51% (n = 340,000)
SENP1 FRET inh = blocks the human SENP1 SUMO protease catalytic domain; Q9P0U3; recombinant SENP1 catalytic domain, CyPet-SUMO1-YPet FRET cleavage; inhibition, % at 10 µM; actives 0.21% (n = 360,000);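 active = inhibition at least 30% at 10 µM, raw YFP signal under a set limit, fluorescence ratio 0.5 to 1.5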;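 note: 0% = enzyme with DMSO and 100% = no enzyme wells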
Target sequence (Q9P0U3 419-644 limits assumed): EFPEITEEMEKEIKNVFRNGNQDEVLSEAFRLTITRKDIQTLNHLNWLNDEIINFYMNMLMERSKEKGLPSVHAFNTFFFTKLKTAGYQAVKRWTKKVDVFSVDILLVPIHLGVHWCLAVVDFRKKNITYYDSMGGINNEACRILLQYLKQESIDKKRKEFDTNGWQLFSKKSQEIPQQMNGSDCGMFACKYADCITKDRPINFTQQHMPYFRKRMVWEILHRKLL
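Test system: human SENP1 catalytic domain; medium: Tris pH 8 buffer plus EDTA, NaCl, BME, BSA, NP40, catalase; incubation: 50 min reaction at room temperature; technique: FRET, CFP and YFP emission; controls: no-enzyme low control and enzyme-plus-DMSO high control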
TPT1 inh = blocks Candida albicans tRNA 2'-phosphotransferase; recombinant caTPT1, FP RNA substrate dephosphorylation; inhibition, % at 5 µM; actives 0.81% (n = 300,000); AID 1962;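 active = inhibition above the mean of all tested compounds plus 3 SD, set per screening campaign, cut at about 24% in these data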;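 note: plate controls were DMSO alone for no effect and ferristatin control at 100 nM for full effect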
HNF4A DNA FP = change in binding of human HNF4 alpha to DNA | P41235 | HNF4a-FITC DNA binding, fluorescence polarization, 1 h | activity change, % at 10 µM | actives 0.3% (n = 360,000) | AID 1224865; in the data active = activity change above about 30%, passing the limit was not always enough
Rpn11 inh = blocks the human proteasome subunit Rpn11. O00487. human 26S proteasome, Ub4-pepOG fluorescence polarization; 20S core pre-blocked with epoxomicin. inhibition, % at 20 µM. actives 0.59% (n = 360,000). AID 588493;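 active = inhibition at 20 µM, scaled to each plate's controls, above about 33%, limit read from the data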
caTPT1 confirm = confirmation of Candida albicans TPT1 inhibitors. shares compounds with TPT1 inh. recombinant caTPT1, fluorescence polarization, RNase T1 coupled. inhibition, % at 5 µM. actives 74% (n = 2,400);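 active = inhibition above the primary screen limit, the mean inhibition of all tested compounds plus 3 SD, cut at about 25% in these data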
RNase T1 inh = RNase T1 inhibition in TPT1 counter-screen; inhibition, % at 5 µM; shares compounds with TPT1 inh; RNase T1 cleavage, fluorescence polarization, 1536-well; actives 83% (n = 2,400);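 active = inhibition above the solvent-only control well mean plus 3 SD, limit set per screening run, cut at about 23% in these data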;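 note: plate controls were DMSO wells with enzyme for no effect and wells without RNase T1 for full effect; inhibitors block cleavage so intact labeled substrate keeps polarization high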
Target sequence (P00651 whole entry, looked up): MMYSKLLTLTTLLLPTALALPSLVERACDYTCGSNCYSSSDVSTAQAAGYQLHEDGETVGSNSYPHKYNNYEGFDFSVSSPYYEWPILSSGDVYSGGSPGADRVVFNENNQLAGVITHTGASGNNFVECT
ATG4B conf = ATG4B (human) inhibition, single-dose confirmed; shares compounds with ATG4B inh; ATG4B protease fluorescent substrate cleavage assay; inhibition, % at 8.33 µM; actives 92% (n = 320); AID 504757; in the data active = inhibition above about 39%
PLA2 counter = inhibits human PLA2, flagging false ATG4B inhibitors; actives 66% (n = 1,600); AID 588402; purified PLA2, NBD-C6-HPC fluorescence, 45 min; inhibition, % at 8.33 µM; shares compounds with ATG4B inh; in the data active = inhibition above about 50%
Rpn11 inh conf = confirmation of human proteasome Rpn11 inhibitors. shares compounds with Rpn11 inh. purified human 26S proteasome, Ub4-pepOG fluorescence polarization; proteasome pretreated with epoxomicin. inhibition, % at 20 µM. actives 29% (n = 1,900). AID 602318
MMP-2 counter = counter-screen for RPN11 inhibitors: inhibition of human MMP-2; shares compounds with Rpn11 inh; recombinant MMP-2, FRET peptide cleavage fluorescence; inhibition, % at 20 µM; actives 4% (n = 1,900); AID 602330;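 note: human MMP-2 activated beforehand with APMA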
Thrombin FP = thrombin (bovine) inhibition counter-screen; shares compounds with Rpn11 inh; bovine thrombin cleavage of Ub4-pepOG, fluorescence polarization; actives 13% (n = 1,900); inhibition, % at 20 µM;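 active = mean inhibition at least 40% at 20 µM, or signal 3 deviations below plate average, so some actives read negative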;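 note: plate controls were thrombin with DMSO for no effect and buffer wells lacking thrombin for full effect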
HNF4a DNA conf = change in binding of human HNF4 alpha to DNA, retest. HNF4A-FITC DNA binding, fluorescence polarization, 1 h. actives 99% (n = 210). activity change, % at 12.5 µM. shares compounds with HNF4A DNA FP; call rule not given here
An asterisk follows results filed as active; . = no result given. Cut-off read from the data, not from the text of the source, unless noted: active = inhibition above about 40%; inactive = the rest.

SMILES	CSN deneddyl inh	ATG4B inh	SENP1 FRET inh	TPT1 inh	HNF4A DNA FP	Rpn11 inh	PLA2 counter	others
O=C(NCc1ccccc1Cl)c1cccc(NC(=O)c2ccccc2)c1	-21	48*	0	-3	4	-5	53*
O=c1c2ccccc2nc(SCc2cn3ccsc3n2)n1-c1ccccc1	14	60*	1	1	0	-8	73*
CC(C)CC1NC(=O)N(Cc2nc3ccccc3s2)C1=O (stereo not given)	5	-3	-2	11	5	16	.
C=CCn1c(SCC(=O)Nc2ccc(O)cc2)nc2sc(C)c(C)c2c1=O	1	-3	3	.	-1	0	.
Cc1ccc(O)c(-c2cc(-c3ccccc3F)[nH]n2)c1	3	18	0	1	7	0	.
COCCCNC(=O)c1ccc2sc(C3=C[C@@H](O)[C@@H](O)[C@@H](CO)O3)nc2c1	-6	.	4	.	-7	-10	.
Cc1ccc(OCc2cc(C(=O)N3CCc4sccc4C3)no2)cc1C	-1	57*	1	.	-2	-13	79*
Fc1ccc(CNC(=S)Nc2cccc(Cl)c2)cc1	-7	61*	2	2	3	1	67*
O=C(N/N=C/C=C/c1ccco1)c1ccncc1	2	-3	-8	-1	5	0	.
COc1ccc2[nH]cc(/C=C/c3cc[n+](C)cc3)c2c1	32	-2	-18	71*	52*	116*	.	caTPT1 confirm=83*;RNase T1 inh=90*;Rpn11 inh conf=114*;MMP-2 counter=-66;Thrombin FP=114*;HNF4a DNA conf=114*
C1CC(=NN=C2CCSCC2)CCS1	2	-1	4	.	4	3	.
O=C(NC1CCc2ccccc21)c1cc(COc2cncc(Cl)c2)on1 (stereo not given)	2	14	-2	-3	6	4	.
Cc1cc(N2CCN(C)CC2)ccc1NC(=O)c1c2c(nc3ccccc13)CCN(Cc1ccccc1)C2	2	-5	-1	0	2	3	.
NC(=O)NC[C@@H]1CC[C@@H](Cc2ccc(-c3ccccc3)cc2)O1	3	80*	1	.	0	2	81*
O=C(N/N=C/c1coc2ccccc2c1=O)c1cn(-c2ccccc2)nc1-c1ccccc1	13	92*	1	1	-8	13	94*
COc1ccc(C)cc1Nc1n[n+](-c2ccccc2)c(-c2ccc(NC(C)=O)cc2)s1	4	-3	4	6	8	17	.
CC(C)(C)CC(=O)Nc1ccc(-c2cn3cccnc3n2)cc1	8	-1	-7	1	1	2	.
CC(=O)c1sc(N/N=C\c2cccc(Br)c2)nc1C	27	-21	-28	67*	39*	.	.	caTPT1 confirm=78*;RNase T1 inh=81*;HNF4a DNA conf=57*
CC(C(=O)N1CCCC1)N1CCN(S(=O)(=O)c2ccccc2)CC1 (stereo not given)	-1	-11	3	.	0	10	.
O=C1N/C(=N/NC(=O)c2cccc3ccccc23)S/C1=C\c1ccccc1OCc1ccccc1	6	91*	0	.	-11	45*	91*	Rpn11 inh conf=20;MMP-2 counter=21;Thrombin FP=13
O=Cc1ccc(OCc2cccc(C(F)(F)F)c2)cc1O	4	57*	-18	-2	-2	-4	77*
Cc1cccc(N(C)S(=O)(=O)c2c(C)[nH]c(C)c2C(=O)N2CCCC2)c1	1	8	1	-6	-1	-4	.
CSc1nsc(/C=C/Nc2cccc(Cl)c2)c1C#N	21	-2	-36	36*	40*	33	.	caTPT1 confirm=26*;RNase T1 inh=34*;HNF4a DNA conf=41*
Cc1cccc(Cc2cnc(NC(=O)C3=NCCN3)s2)c1	0	-1	-1	1	1	1	.
Nc1c(C(=O)NCc2ccco2)c2nc3ccccc3nc2n1CCc1ccccc1F	1	6	-27	14	7	33	.
SMILES	CSN deneddyl inh	ATG4B inh	SENP1 FRET inh	TPT1 inh	HNF4A DNA FP	Rpn11 inh	PLA2 counter	others
Cc1c(Cl)cccc1NC(=O)COC(=O)c1c2c(nc3ccccc13)CCN(Cc1ccccc1)C2	-10	74*	-16	3	4	61*	85*	Rpn11 inh conf=-22;MMP-2 counter=-20;Thrombin FP=-4
Cc1ccc(C2C(/C=C3/SC(=S)NC3=O)=C(c3cccs3)Oc3ccccc32)cc1 (stereo not given)	4	57*	23	9	-4	49*	55*	Rpn11 inh conf=45*;MMP-2 counter=41*;Thrombin FP=16
C[C@@H]1CN([C@@H](C)CO)C(=O)CCCn2nncc2CO[C@H]1CN(C)S(=O)(=O)c1ccccc1C#N	-2	.	1	.	-6	-6	.
O=c1c2ccccc2nc(SCc2cn3ccsc3n2)n1-c1ccccc1F	-3	66*	2	0	-1	-2	72*
COc1cc(-c2cc(-c3ccc(N)cc3)[nH]c(=O)c2C#N)cc(OC)c1OC	27	-7	-35	103*	55*	.	.	caTPT1 confirm=103*;RNase T1 inh=105*;HNF4a DNA conf=83*
COc1ccc2nc(N3CCCCC3)c(/C=C3\SC(=S)NC3=O)cc2c1	17	77*	92	11	16	71*	32	ATG4B conf=21
Cn1c(=O)c(/C=C/c2ccc(F)cc2)nc2ccccc21	-10	0	-35	.	2	-1	.
CSc1nsc(/C=C/Nc2ccc(Cl)cc2)c1C#N	22	-2	8	32*	40*	43*	.	caTPT1 confirm=70*;RNase T1 inh=82*;Rpn11 inh conf=16;MMP-2 counter=-30;Thrombin FP=-10;HNF4a DNA conf=61*

Bioassay records from PubChem BioAssay.
